{"source": "ChEMBL document CHEMBL1142406", "about": "“2-Heteroarylimino-5-benzylidene-4-thiazolidinones analogues of 2-thiazolylimino-5-benzylidene-4-thiazolidinones with antimicrobial activity: synthesis and structure-activity relationship” (2008)", "key": {"Enterococcus faecalis": {"test_system": "Enterococcus faecalis", "test": "Antimicrobial activity against Streptococcus faecalis by broth dilution technique", "assay_type": "functional", "method_in_brief": "(§1)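 Broth dilution in Mueller Hinton Broth. Compounds are dissolved in DMSO (never above 1% v/v final) and serially diluted. MIC is the lowest concentration giving complete growth inhibition.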"}, "Staphylococcus aureus [1]": {"test_system": "Staphylococcus aureus", "test": "Antimicrobial activity against Staphylococcus aureus ATCC 25923 by broth dilution technique", "assay_type": "functional", "method_in_brief": "as §1"}, "[2]": {"test_system": "Staphylococcus haemolyticus", "test": "Antimicrobial activity against Staphylococcus haemolyticus by broth dilution technique", "assay_type": "functional", "method_in_brief": "as §1"}, "Streptococcus agalactiae": {"test_system": "Streptococcus agalactiae", "test": "Antimicrobial activity against Streptococcus agalactiae by broth dilution technique", "assay_type": "functional", "method_in_brief": "as §1"}, "Saccharomyces cerevisiae [3]": {"test_system": "Saccharomyces cerevisiae", "test": "Antimicrobial activity against Saccharomyces cerevisiae ATCC 9763 by broth dilution technique", "assay_type": "functional", "method_in_brief": "(§2)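 Fungi are tested by Sabouraud Liquid Medium dilution. Compounds are in DMSO, with DMSO at most 1% v/v final. Inoculum is 1×10³ fungi/mL, incubated 48 h at 30 °C. MIC is the lowest concentration completely inhibiting growth. For MFC, 100 µL of clear mixtures is subcultured into 1 mL fresh medium and read after 48 h at 30 °C.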"}, "Haemophilus influenzae": {"test_system": "Haemophilus influenzae", "test": "Antimicrobial activity against Haemophilus influenzae by broth dilution technique", "assay_type": "functional", "method_in_brief": "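Haemophilus Test Medium broth dilution. Compounds in DMSO are added to final dilutions, with DMSO at most 1% v/v. MIC is the lowest concentration completely inhibiting growth.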"}, "Bacillus thuringiensis": {"test_system": "Bacillus thuringiensis", "test": "Antimicrobial activity against Bacillus thuringiensis var. kurstaki BGSC 4D1 by broth dilution technique", "assay_type": "functional", "conditions": "serovar kurstaki", "method_in_brief": "as §1"}, "Micrococcus luteus": {"test_system": "Micrococcus luteus", "test": "Antimicrobial activity against Sarcina lutea by broth dilution technique", "assay_type": "functional", "method_in_brief": "as §1"}, "[4]": {"test_system": "Staphylococcus epidermidis", "test": "Antimicrobial activity against penicillin-resistant Staphylococcus epidermidis by broth dilution technique", "assay_type": "functional", "method_in_brief": "(§3)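 Broth dilution in Mueller Hinton Broth with compounds predissolved in DMSO (at most 1% v/v). Final concentrations ranged from 100 to 0.0015, and the inoculum was 5.10⁴ bacteria/mL. Plates were incubated at 37 °C for 24 h. MIC was taken as the lowest concentration giving complete growth inhibition.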"}, "Aspergillus niger [5]": {"test_system": "Aspergillus niger", "test": "Antimicrobial activity against Aspergillus niger ATCC 6275 by broth dilution technique", "assay_type": "functional", "method_in_brief": "as §2"}, "[6]": {"test_system": "Staphylococcus epidermidis", "test": "Antimicrobial activity against Staphylococcus epidermidis ATCC 12228 by broth dilution technique"}, "Candida tropicalis [7]": {"test_system": "Candida tropicalis", "test": "Antimicrobial activity against Candida tropicalis ATCC 1369 by broth dilution technique", "assay_type": "functional", "method_in_brief": "as §2"}, "Priestia megaterium": {"test_system": "Priestia megaterium", "test": "Antimicrobial activity against Bacillus megaterium by broth dilution technique", "assay_type": "functional", "method_in_brief": "as §1"}, "Enterococcus faecium": {"test_system": "Enterococcus faecium", "test": "Antimicrobial activity against Streptococcus faecium by broth dilution technique", "assay_type": "functional", "method_in_brief": "as §1"}, "Staphylococcus aureus [8]": {"test_system": "Staphylococcus aureus", "test": "Antimicrobial activity against penicillin-resistant Staphylococcus aureus by broth dilution technique", "assay_type": "functional", "method_in_brief": "as §3"}, "Bacillus subtilis": {"test_system": "Bacillus subtilis", "test": "Antimicrobial activity against Bacillus subtilis ATCC 6633 by broth dilution technique", "assay_type": "functional", "method_in_brief": "as §1"}, "Streptococcus pyogenes": {"test_system": "Streptococcus pyogenes", "test": "Antimicrobial activity against Streptococcus pyogenes by broth dilution technique", "assay_type": "functional", "method_in_brief": "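Tryptose Phosphate Broth dilution. Compounds are dissolved in DMSO, with DMSO at most 1% v/v final. MIC is taken as the lowest concentration with complete growth inhibition.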"}, "Escherichia coli": {"test_system": "Escherichia coli", "test": "Antimicrobial activity against Escherichia coli SPA27 upto 100 ug/ml by broth dilution technique", "assay_type": "functional, organism-based", "method_in_brief": "as §1"}, "Candida tropicalis [9]": {"test_system": "Candida tropicalis", "test": "Antimicrobial activity against Candida tropicalis ATCC 1369 upto 100 ug/ml by broth dilution technique", "assay_type": "functional, organism-based", "method_in_brief": "as §2"}, "Saccharomyces cerevisiae [10]": {"test_system": "Saccharomyces cerevisiae", "test": "Antimicrobial activity against Saccharomyces cerevisiae ATCC 9763 upto 100 ug/ml by broth dilution technique", "assay_type": "functional, organism-based", "method_in_brief": "as §2"}, "Aspergillus niger [11]": {"test_system": "Aspergillus niger", "test": "Antimicrobial activity against Aspergillus niger ATCC 6275 upto 100 ug/ml by broth dilution technique", "assay_type": "functional, organism-based", "method_in_brief": "as §2"}}, "note": "Activity calls are given as the source filed them. No cut-off for these calls is given here.", "data": [{"smiles": "O=C1CS/C(=N/c2nc3ccccc3s2)N1", "values": [{"measurement": "MIC", "setting": "Enterococcus faecalis", "value": "> 100", "unit": "µg/mL"}, {"measurement": "MIC", "setting": "Staphylococcus aureus [1]", "value": 25, "unit": "µg/mL"}, {"measurement": "MIC", "setting": "[2]", "value": 50, "unit": "µg/mL"}, {"measurement": "MIC", "setting": "Streptococcus agalactiae", "value": "> 100", "unit": "µg/mL"}, {"measurement": "MIC", "setting": "Saccharomyces cerevisiae [3]", "value": 50, "unit": "µg/mL"}, {"measurement": "MIC", "setting": "Haemophilus influenzae", "value": 0.7, "unit": "µg/mL"}, {"measurement": "MIC", "setting": "Bacillus thuringiensis", "value": 25, "unit": "µg/mL"}, {"measurement": "MIC", "setting": "Micrococcus luteus", "value": 50, "unit": "µg/mL"}, {"measurement": "MIC", "setting": "[4]", "value": 100, "unit": "µg/mL"}, {"measurement": "MIC", "setting": "Aspergillus niger [5]", "value": 25, "unit": "µg/mL"}, {"measurement": "MIC", "setting": "[6]", "value": 100, "unit": "µg/mL"}, {"measurement": "MIC", "setting": "Candida tropicalis [7]", "value": 50, "unit": "µg/mL"}, {"measurement": "MIC", "setting": "Priestia megaterium", "value": 25, "unit": "µg/mL"}, {"measurement": "MIC", "setting": "Enterococcus faecium", "value": "> 100", "unit": "µg/mL"}, {"measurement": "MIC", "setting": "Staphylococcus aureus [8]", "value": 25, "unit": "µg/mL"}, {"measurement": "MIC", "setting": "Bacillus subtilis", "value": 12, "unit": "µg/mL"}, {"measurement": "MIC", "setting": "Streptococcus pyogenes", "value": "> 100", "unit": "µg/mL"}]}, {"smiles": "COc1cc(/C=C2\\S/C(=N/c3nc4ccccc4s3)NC2=O)ccc1O", "values": [{"measurement": "MIC", "setting": "Enterococcus faecalis", "value": "> 100", "unit": "µg/mL"}, {"measurement": "Activity", "setting": "Escherichia coli", "value": "inactive"}, {"measurement": "MIC", "setting": "Staphylococcus aureus [1]", "value": 6, "unit": "µg/mL"}, {"measurement": "MIC", "setting": "[2]", "value": "> 100", "unit": "µg/mL"}, {"measurement": "MIC", "setting": "Streptococcus agalactiae", "value": "> 100", "unit": "µg/mL"}, {"measurement": "Activity", "setting": "Candida tropicalis [9]", "value": "inactive"}, {"measurement": "MIC", "setting": "Haemophilus influenzae", "value": "> 100", "unit": "µg/mL"}, {"measurement": "Activity", "setting": "Saccharomyces cerevisiae [10]", "value": "inactive"}, {"measurement": "MIC", "setting": "Bacillus thuringiensis", "value": 6, "unit": "µg/mL"}, {"measurement": "MIC", "setting": "Micrococcus luteus", "value": 12, "unit": "µg/mL"}, {"measurement": "MIC", "setting": "[4]", "value": 12, "unit": "µg/mL"}, {"measurement": "Activity", "setting": "Aspergillus niger [11]", "value": "inactive"}, {"measurement": "MIC", "setting": "[6]", "value": 6, "unit": "µg/mL"}, {"measurement": "MIC", "setting": "Priestia megaterium", "value": 12, "unit": "µg/mL"}, {"measurement": "MIC", "setting": "Enterococcus faecium", "value": "> 100", "unit": "µg/mL"}, {"measurement": "MIC", "setting": "Staphylococcus aureus [8]", "value": 6, "unit": "µg/mL"}, {"measurement": "MIC", "setting": "Bacillus subtilis", "value": "> 100", "unit": "µg/mL"}, {"measurement": "MIC", "setting": "Streptococcus pyogenes", "value": "> 100", "unit": "µg/mL"}]}, {"smiles": "O=C1N/C(=N\\c2nccs2)S/C1=C\\c1cccc(Cl)c1", "values": [{"measurement": "MIC", "setting": "Enterococcus faecalis", "value": 50, "unit": "µg/mL"}, {"measurement": "Activity", "setting": "Escherichia coli", "value": "inactive"}, {"measurement": "MIC", "setting": "Staphylococcus aureus [1]", "value": 1.5, "unit": "µg/mL"}, {"measurement": "MIC", "setting": "[2]", "value": 3, "unit": "µg/mL"}, {"measurement": "MIC", "setting": "Streptococcus agalactiae", "value": 1.5, "unit": "µg/mL"}, {"measurement": "Activity", "setting": "Candida tropicalis [9]", "value": "inactive"}, {"measurement": "MIC", "setting": "Haemophilus influenzae", "value": 0.3, "unit": "µg/mL"}, {"measurement": "Activity", "setting": "Saccharomyces cerevisiae [10]", "value": "inactive"}, {"measurement": "MIC", "setting": "Bacillus thuringiensis", "value": 1.5, "unit": "µg/mL"}, {"measurement": "MIC", "setting": "Micrococcus luteus", "value": 1.5, "unit": "µg/mL"}, {"measurement": "MIC", "setting": "[4]", "value": 1.5, "unit": "µg/mL"}, {"measurement": "Activity", "setting": "Aspergillus niger [11]", "value": "inactive"}, {"measurement": "MIC", "setting": "[6]", "value": 1.5, "unit": "µg/mL"}, {"measurement": "MIC", "setting": "Priestia megaterium", "value": 0.15, "unit": "µg/mL"}, {"measurement": "MIC", "setting": "Enterococcus faecium", "value": 3, "unit": "µg/mL"}, {"measurement": "MIC", "setting": "Staphylococcus aureus [8]", "value": 0.7, "unit": "µg/mL"}, {"measurement": "MIC", "setting": "Bacillus subtilis", "value": 0.3, "unit": "µg/mL"}, {"measurement": "MIC", "setting": "Streptococcus pyogenes", "value": 12, "unit": "µg/mL"}]}, {"smiles": "O=C1N/C(=N\\c2nc3ccccc3s2)S/C1=C\\c1cccc(Cl)c1", "values": [{"measurement": "MIC", "setting": "Enterococcus faecalis", "value": "> 100", "unit": "µg/mL"}, {"measurement": "Activity", "setting": "Escherichia coli", "value": "inactive"}, {"measurement": "MIC", "setting": "Staphylococcus aureus [1]", "value": 25, "unit": "µg/mL"}, {"measurement": "MIC", "setting": "[2]", "value": "> 100", "unit": "µg/mL"}, {"measurement": "MIC", "setting": "Streptococcus agalactiae", "value": "> 100", "unit": "µg/mL"}, {"measurement": "Activity", "setting": "Candida tropicalis [9]", "value": "inactive"}, {"measurement": "MIC", "setting": "Haemophilus influenzae", "value": "> 100", "unit": "µg/mL"}, {"measurement": "Activity", "setting": "Saccharomyces cerevisiae [10]", "value": "inactive"}, {"measurement": "MIC", "setting": "Bacillus thuringiensis", "value": 6, "unit": "µg/mL"}, {"measurement": "MIC", "setting": "Micrococcus luteus", "value": 12, "unit": "µg/mL"}, {"measurement": "MIC", "setting": "[4]", "value": 12, "unit": "µg/mL"}, {"measurement": "Activity", "setting": "Aspergillus niger [11]", "value": "inactive"}, {"measurement": "MIC", "setting": "[6]", "value": 6, "unit": "µg/mL"}, {"measurement": "MIC", "setting": "Priestia megaterium", "value": 12, "unit": "µg/mL"}, {"measurement": "MIC", "setting": "Enterococcus faecium", "value": "> 100", "unit": "µg/mL"}, {"measurement": "MIC", "setting": "Staphylococcus aureus [8]", "value": 25, "unit": "µg/mL"}, {"measurement": "MIC", "setting": "Bacillus subtilis", "value": 12, "unit": "µg/mL"}, {"measurement": "MIC", "setting": "Streptococcus pyogenes", "value": "> 100", "unit": "µg/mL"}]}]}
